System: HEK-293T
Assay: Multiplex assay against HEK293T
Type: toxicity, cell-based
Settings: human
Method in brief: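 Live cells carried four stains from seeding: Hoechst33342, BioTracker Green Microtubule Cytoskeleton Dye, MitoTracker Red and Annexin V Alexa Fluor 680. They were imaged on a CQ1 microscope at 37°C and 5% CO2 after compound addition. Using CellPathfinder machine-learning gating, cells were split into Hoechst high-intensity objects or normal cells, normal cells into healthy, pyknosed or fragmented nuclei, and pyknosed cells into mitotic or apoptotic; tubulin, mitochondrial-mass and membrane-permeability phenotypes are per cents of healthy-nucleus cells.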

[1] = 12 h, 1 µM, compound concentration 1 uM, replicate 1
[2] = 12 h, 1 µM, compound concentration 1 uM, replicate 2
[3] = 12 h, 10 µM, compound concentration 10 uM, replicate 1
[4] = 12 h, 10 µM, compound concentration 10 uM, replicate 2
[5] = 24 h, 1 µM, compound concentration 1 uM, replicate 1
[6] = 24 h, 1 µM, compound concentration 1 uM, replicate 2
[7] = 24 h, 10 µM, compound concentration 10 uM, replicate 1
[8] = 24 h, 10 µM, compound concentration 10 uM, replicate 2
[9] = 48 h, 1 µM, compound concentration 1 uM, replicate 1
[10] = 48 h, 1 µM, compound concentration 1 uM, replicate 2
[11] = 48 h, 10 µM, compound concentration 10 uM, replicate 1
[12] = 48 h, 10 µM, compound concentration 10 uM, replicate 2

`Cl.NCCc1ccc(O)c(O)c1` [DOPAMINE HYDROCHLORIDE] was tested, and the “Population Apoptotic (%)” value [1] was 31%, the “Population Fragmented Nuclei (%)” value [1] was 6% and the “Population Healthy Nuclei (%)” value [1] was 77%. For the same compound, the “Population Hoechst High Intensity Objects (%)” value [1] was 10%, the “Population Membrane Permeable-Phenotype (%)” value [1] was 0% and the “Population Mitochondria Different-Phenotype (%)” value [1] was 54%. For the same compound, the “Population Mitotic Cells (%)” value [1] was 68%, the “Population Normal (%)” value [1] was 89% and the “Population Pyknosed Nuclei (%)” value [1] was 16%. For the same compound, the “Population Tubulin-Different-Phenotype (%)” value [1] was 36%, the “Total Cell Count” value [1] was 324 and the “Population Apoptotic (%)” value [2] was 54%. The “Population Fragmented Nuclei (%)” value [2] was 7%, the “Population Healthy Nuclei (%)” value [2] was 78% and the “Population Hoechst High Intensity Objects (%)” value [2] was 6%. The “Population Mitochondria Different-Phenotype (%)” value [2] was 58%, the “Population Mitotic Cells (%)” value [2] was 46% and the “Population Normal (%)” value [2] was 93%. The “Population Pyknosed Nuclei (%)” value [2] was 14%, the “Population Tubulin-Different-Phenotype (%)” value [2] was 18% and the “Total Cell Count” value [2] was 372. For the same compound, the “Population Apoptotic (%)” value [3] was 46%, the “Population Fragmented Nuclei (%)” value [3] was 5% and the “Population Healthy Nuclei (%)” value [3] was 77%. For the same compound, the “Population Hoechst High Intensity Objects (%)” value [3] was 6%, the “Population Membrane Permeable-Phenotype (%)” value [3] was 0% and the “Population Mitochondria Different-Phenotype (%)” value [3] was 57%. The “Population Mitotic Cells (%)” value [3] was 53%, the “Population Normal (%)” value [3] was 93% and the “Population Pyknosed Nuclei (%)” value [3] was 17%. For the same compound, the “Population Tubulin-Different-Phenotype (%)” value [3] was 43%, the “Total Cell Count” value [3] was 344 and the “Population Apoptotic (%)” value [4] was 37%. The “Population Healthy Nuclei (%)” value [4] was 83%, the “Population Hoechst High Intensity Objects (%)” value [4] was 5% and the “Population Mitochondria Different-Phenotype (%)” value [4] was 51%. The “Population Mitotic Cells (%)” value [4] was 62%, the “Population Normal (%)” value [4] was 94% and the “Population Pyknosed Nuclei (%)” value [4] was 11%. For the same compound, the “Population Tubulin-Different-Phenotype (%)” value [4] was 23%, the “Total Cell Count” value [4] was 413 and the “Population Apoptotic (%)” value [5] was 44%. The “Population Fragmented Nuclei (%)” value [5] was 9%, the “Population Healthy Nuclei (%)” value [5] was 76% and the “Population Hoechst High Intensity Objects (%)” value [5] was 4%. The “Population Membrane Permeable-Phenotype (%)” value [5] was 1%, the “Population Mitochondria Different-Phenotype (%)” value [5] was 40% and the “Population Mitotic Cells (%)” value [5] was 55%. For the same compound, the “Population Normal (%)” value [5] was 95%, the “Population Pyknosed Nuclei (%)” value [5] was 13% and the “Population Tubulin-Different-Phenotype (%)” value [5] was 19%. For the same compound, the “Total Cell Count” value [5] was 451, the “Population Apoptotic (%)” value [6] was 20% and the “Population Fragmented Nuclei (%)” value [6] was 8%. For the same compound, the “Population Healthy Nuclei (%)” value [6] was 85%, the “Population Hoechst High Intensity Objects (%)” value [6] was 5% and the “Population Membrane Permeable-Phenotype (%)” value [6] was 0%. For the same compound, the “Population Mitochondria Different-Phenotype (%)” value [6] was 46%, the “Population Mitotic Cells (%)” value [6] was 79% and the “Population Normal (%)” value [6] was 94%. For the same compound, the “Population Pyknosed Nuclei (%)” value [6] was 5%, the “Population Tubulin-Different-Phenotype (%)” value [6] was 11% and the “Total Cell Count” value [6] was 478. For the same compound, the “Population Apoptotic (%)” value [7] was 39%, the “Population Fragmented Nuclei (%)” value [7] was 7% and the “Population Healthy Nuclei (%)” value [7] was 79%. For the same compound, the “Population Hoechst High Intensity Objects (%)” value [7] was 5%, the “Population Membrane Permeable-Phenotype (%)” value [7] was 0% and the “Population Mitochondria Different-Phenotype (%)” value [7] was 36%. For the same compound, the “Population Mitotic Cells (%)” value [7] was 60%, the “Population Normal (%)” value [7] was 94% and the “Population Pyknosed Nuclei (%)” value [7] was 12%. The “Population Tubulin-Different-Phenotype (%)” value [7] was 23%, the “Total Cell Count” value [7] was 393 and the “Population Apoptotic (%)” value [8] was 38%. For the same compound, the “Population Fragmented Nuclei (%)” value [8] was 9%, the “Population Healthy Nuclei (%)” value [8] was 83% and the “Population Mitochondria Different-Phenotype (%)” value [8] was 40%. The “Population Mitotic Cells (%)” value [8] was 61%, the “Population Pyknosed Nuclei (%)” value [8] was 7% and the “Population Tubulin-Different-Phenotype (%)” value [8] was 15%. The “Total Cell Count” value [8] was 533, the “Population Apoptotic (%)” value [9] was 19% and the “Population Fragmented Nuclei (%)” value [9] was 14%. For the same compound, the “Population Healthy Nuclei (%)” value [9] was 78%, the “Population Hoechst High Intensity Objects (%)” value [9] was 4% and the “Population Membrane Permeable-Phenotype (%)” value [9] was 1%. For the same compound, the “Population Mitochondria Different-Phenotype (%)” value [9] was 23%, the “Population Mitotic Cells (%)” value [9] was 80% and the “Population Normal (%)” value [9] was 95%. For the same compound, the “Population Pyknosed Nuclei (%)” value [9] was 7%, the “Population Tubulin-Different-Phenotype (%)” value [9] was 14% and the “Total Cell Count” value [9] was 785. The “Population Apoptotic (%)” value [10] was 23%, the “Population Fragmented Nuclei (%)” value [10] was 10% and the “Population Healthy Nuclei (%)” value [10] was 81%. The “Population Membrane Permeable-Phenotype (%)” value [10] was 0%, the “Population Mitochondria Different-Phenotype (%)” value [10] was 20% and the “Population Mitotic Cells (%)” value [10] was 76%. The “Population Tubulin-Different-Phenotype (%)” value [10] was 7%, the “Total Cell Count” value [10] was 638 and the “Population Apoptotic (%)” value [11] was 30%. For the same compound, the “Population Fragmented Nuclei (%)” value [11] was 14%, the “Population Healthy Nuclei (%)” value [11] was 79% and the “Population Hoechst High Intensity Objects (%)” value [11] was 3%. The “Population Membrane Permeable-Phenotype (%)” value [11] was 0%, the “Population Mitochondria Different-Phenotype (%)” value [11] was 24% and the “Population Mitotic Cells (%)” value [11] was 70%. The “Population Normal (%)” value [11] was 96%, the “Population Pyknosed Nuclei (%)” value [11] was 6% and the “Population Tubulin-Different-Phenotype (%)” value [11] was 13%. The “Total Cell Count” value [11] was 660, the “Population Apoptotic (%)” value [12] was 17% and the “Population Fragmented Nuclei (%)” value [12] was 12%. For the same compound, the “Population Healthy Nuclei (%)” value [12] was 83%, the “Population Hoechst High Intensity Objects (%)” value [12] was 1% and the “Population Mitochondria Different-Phenotype (%)” value [12] was 17%. The “Population Mitotic Cells (%)” value [12] was 82%, the “Population Normal (%)” value [12] was 98% and the “Population Pyknosed Nuclei (%)” value [12] was 4%. The “Population Tubulin-Different-Phenotype (%)” value [12] was 7% and the “Total Cell Count” value [12] was 859.
